# Screening results: PubChem BioAssay, The Scripps Research Institute Molecular Screening Center
# Most compounds without a hit are left out; they make up all but 3.2% or so of the library.
# OX1R antag-1: antagonists of human orexin 1 receptor (OX1R); inhibition, % at 6.6 µM; O43613; hit rate 1.8% among 330,000; OX1R-expressing cells, FRET antagonist read-out; in the data active = inhibition mostly above about 38%, no sharp cut-off; inactive = mostly below about 40%;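 note: 0% = agonist challenge alone and 100% = reference antagonist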
# CHO parental Ca: counter-screen: ATP calcium response change in parental CHO cells | parental CHO-K1, ATP-induced calcium, Fluo-8 fluorescence | inhibition, % at 5.6 µM | hit rate 0.63% among 330,000 | AID 463079;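 active = inhibition above that plate's mean sample inhibition plus 3 SD, cut at about 26% in these data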;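 note: 0% = ATP-challenged DMSO wells and 100% = DMSO wells without ATP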
#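 Assay system – parental CHO cells · Reagent – ATP stimulus · Detection – intracellular calcium via Fluo-8 no-wash fluorescent dye · Evaluation – percent inhibition of ATP-evoked calcium rise, normalized to controls · Controls – ATP wells versus no-ATP DMSO wells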
# OX1R antag-2: blocks the human orexin 1 receptor | O43613 | CHO/OX1R cells, Fluo-8 calcium fluorescence, orexin A | inhibition, % at 5 µM | hit rate 0.43% among 330,000 | AID 434989;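 active = inhibition above its plate's threshold, mean inhibition of all tested compounds on the plate plus 3 SD, cut at about 37% in these data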;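 note: 0% = orexin A challenge wells and 100% = SB-334867-A antagonist wells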
# TRPML3 ag: human mucolipin-3 channel agonism. Q8TDD5. HEK293 TRPML3-YFP, Fluo-8 calcium fluorescence; 100% = the carbachol control signal. activation, % at 3 µM. hit rate 0.29% among 220,000. AID 1448;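 active = activation above its plate's cutoff, the mean activation of the plate's test wells plus 3 SD, cut at about 12% in these data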;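 note: 0% = DMSO only wells and 100% = carbachol wells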
#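 Material: TRPML3-YFP stable HEK293 cells | Dosing: One concentration, 3 µM nominal, 0.3% DMSO | Timing: 125 s total fluorescence read per well | Technique: Fluo-8 calcium dye fluorescence, ex 470-495, em 515-575 nm | Measure: Percent activation from peak-to-basal fluorescence ratio, scaled between DMSO and carbachol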
# TRPN1 ag: activates the zebrafish TRPN1 channel; HEK293 zebrafish TRPN1-YFP, Fluo-8 calcium fluorescence; 100% = response to 87 µM carbachol; activation, % at 3 µM; hit rate 0.18% among 220,000; AID 1424;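 active = activation above its plate's cutoff, the mean activation of test wells on that plate plus 3 SD, cut at about 19% in these data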;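 note: 0% = DMSO alone and 100% = 87 µM carbachol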
#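 Material: zebrafish TRPN1-YFP in HEK293 cells; Doses: single test compound dose, 3 µM nominal, 0.3% DMSO; Timing: dye loading 1 h at 37 °C, then 30 min room temperature; Technique: intracellular calcium fluorescence with Fluo-8; Benchmarks: high carbachol 87 µM, low DMSO alone.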
# GPR7 antag: human neuropeptides B/W receptor 1 antagonism; P48145; GPR7-expressing cells, fluorescence antagonist assay; inhibition, % at 4.4 µM; hit rate 1.1% among 290,000; in the data active = inhibition above about 16%, passing the limit was not always enough;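 note: cells stimulated with the agonist NPW; 0% = agonist with vehicle and 100% = vehicle without agonist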
# Target sequence (P48145 whole entry, looked up): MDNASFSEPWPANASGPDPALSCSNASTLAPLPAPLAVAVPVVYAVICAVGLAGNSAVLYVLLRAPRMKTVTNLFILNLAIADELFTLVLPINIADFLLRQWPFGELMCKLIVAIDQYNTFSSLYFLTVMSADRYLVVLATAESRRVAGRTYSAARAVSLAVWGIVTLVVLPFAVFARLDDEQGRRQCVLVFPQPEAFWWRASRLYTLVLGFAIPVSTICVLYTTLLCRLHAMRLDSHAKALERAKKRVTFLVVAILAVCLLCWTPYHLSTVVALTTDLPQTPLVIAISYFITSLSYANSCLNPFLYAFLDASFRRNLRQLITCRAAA
# OX1R Ca confirm: confirmation of human orexin 1 receptor antagonists | shares compounds with OX1R antag-2 | AID 492963 | hit rate 38% among 1,100 | inhibition, % at 5 µM | CHO/OX1R cells, orexin A calcium Fluo-8 fluorescence; in the data active = inhibition above about 29%;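 note: 0% = agonist challenge alone and 100% = reference antagonist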
# CHO Ca triplic: counter-screen: parental CHO calcium response change, triplicate; shares compounds with OX1R antag-2; parental CHO-K1, ATP-induced calcium, Fluo-8 fluorescence; inhibition, % at 5.6 µM; hit rate 9.3% among 1,100; AID 492965;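 active = inhibition above a per-plate limit, the mean inhibition of that plate's test compounds plus 3 SD, cut at about 25% in these data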;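 note: 0% = ATP challenge with DMSO and 100% = DMSO without ATP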
# OX1R HTRF confirm: OX1R (human) antagonism, HTRF confirmed; shares compounds with OX1R antag-1; OX1R-expressing cells, HTRF antagonist assay; inhibition, % at 6.6 µM; hit rate 49% among 1,800; AID 492964; in the data active = inhibition above about 55%;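 note: CHO cells expressing OX1R stimulated with orexin A at about EC80; 0% = agonist challenge alone and 100% = reference antagonist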
# CHO-K1 HTRF: counter-screen: parental CHO-K1 HTRF response | shares compounds with OX1R antag-1 | parental CHO-K1 cells, HTRF counterscreen | inhibition, % at 6.6 µM | hit rate 48% among 1,800; in the data active = inhibition above about 17%;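 note: 0% = agonist challenge with vehicle and 100% = vehicle alone without agonist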
# * = called active by the depositor; . = no result shown.
SMILES,OX1R antag-1,CHO parental Ca,OX1R antag-2,TRPML3 ag,TRPN1 ag,GPR7 antag,OX1R Ca confirm,CHO Ca triplic,OX1R HTRF confirm,CHO-K1 HTRF
C=CCn1c2ccccc2c(=O)c2cc(C#Cc3cc(OC)cc(OC)c3)ccc21,46.8*,-15.0,69.3*,.,.,.,45.0*,-16.0,66.3*,20.0*
COc1ccc(CN(C(=O)CN2C(=O)C(C)Oc3ccccc32)C2CCCC2)c(OC)c1 (stereo unspecified),83.7*,-28.8,59.0*,-1.5,-1.3,-5.6,24.2,-12.9,76.7*,3.8
CC(C)CCn1c(SCC(=O)NC2CC2)nc2cc(Cl)ccc2c1=O,6.3,-8.3,-14.4,.,.,.,.,.,.,.
COc1ccc(C(=O)c2ccc3oc(-c4ccc(OC)cc4)c(-c4ccc(O)cc4)c3c2)cc1,6.2,11.1,25.6,.,.,.,.,.,.,.
CCOc1ccccc1NC(=O)CN1C(=O)NC(Cc2c[nH]c3ccccc23)C1=O (stereo unspecified),35.9*,-25.3,42.0*,.,.,.,10.3,-9.0,33.5,-5.3
Cc1ccc2nc3nc(NCC4CCCO4)c(C(=O)NC4CCCCC4)cc3c(=O)n2c1 (stereo unspecified),24.6,5.6,-13.4,0.4,-0.1,7.0,.,.,.,.
COc1ccc(N(CC(=O)NCCc2ccc(C)cc2)S(=O)(=O)c2c(C)noc2C)cc1,54.6*,-3.6,27.1,.,.,-3.1,34.4*,-19.9,84.0*,4.4
O=C(c1cccs1)N1CCN(c2ccc([N+](=O)[O-])cc2F)CC1,21.8,-7.0,-17.2,.,.,5.3,.,.,.,.
CC(Sc1nc(-c2ccccc2)cc(C(F)(F)F)n1)C(=O)N1CCCC1 (stereo unspecified),7.4,-10.7,-13.4,0.3,0.1,-5.1,.,.,.,.
Cc1ccc(C(=O)Nc2ccc3c(c2)OCO3)cc1,10.3,-10.5,-19.5,0.0,-0.7,-8.2,.,.,.,.
CCn1c2ccccc2c2cc(N=C3SC(CC(=O)Nc4ccccc4OC)C(=O)N3CCOC)ccc21 (stereo unspecified),77.2*,-3.6,57.9*,0.3,-0.5,-4.7,52.2*,-12.6,82.6*,1.9
COc1ccc(OC)c(NC(=O)c2csc(Cl)c2OC)c1,104.9*,-18.6,80.1*,.,.,8.8,10.9,-9.2,82.1*,4.7
Cc1ccc(-c2c(C(=O)N/N=C/c3ccc4c(c3)OCO4)nnn2-c2nonc2N)cc1,74.2*,-10.5,46.4,.,.,-10.4,27.8,2.7,88.0*,0.4
COC(=O)CCSCC(=O)N1N=C(c2ccc(OC)cc2)CC1c1cccc(OC)c1OC (stereo unspecified),29.9,-18.2,-33.8,0.6,-0.7,-2.8,.,.,.,.
Cc1cc(C)c(NC(=O)CN2C(=O)CC(C)S(=O)(=O)c3ccccc32)c(C)c1 (stereo unspecified),9.1,-19.1,2.2,.,.,4.6,.,.,.,.
CCOC(=O)C1CCN(c2cc3c(cc2NC(=O)c2ccccc2OCC)n(C)c(=O)n3C)CC1,35.0*,-13.5,33.8,.,.,-31.6,-2.9,-13.0,20.4,-3.7
Cc1cccc(NC(=O)c2cc(-c3cc(C)cc(C)c3O)n[nH]2)c1,63.8*,6.5,39.8,.,.,0.3,16.9,4.2,68.9*,12.8
COc1cccc(NC(=O)c2ccc(C(=O)c3ccccc3)o2)c1,99.9*,1.0,53.1*,0.0,-2.7,-9.8,33.2*,-1.5,78.3*,9.1
COc1ccccc1OCC(=O)c1[nH]c(C)c(C(C)=O)c1C,82.2*,10.5,33.3,4.4,9.1,6.9,29.5*,26.1*,24.6,27.1*
O=C1c2ccccc2NC(c2c(Cl)cccc2Cl)N1Cc1ccccc1 (stereo unspecified),82.2*,11.9,26.8,-0.5,-0.7,-7.0,10.1,-2.3,46.0,0.1
COc1ccccc1N1CCN(C(=O)C2CCCN(S(=O)(=O)c3ccc(C)cc3)C2)CC1 (stereo unspecified),11.3,-26.7,-30.4,.,.,.,.,.,.,.
Cc1c(-n2cc(C(=O)c3cc(F)ccc3O)cc(C#N)c2=O)c(=O)n(-c2ccccc2)n1C,18.8,-20.3,-24.5,1.4,3.2,-8.8,.,.,.,.
